ChEMBL document CHEMBL1153046, “Synthesis and antitumor activity of substituted triazolo[4,3-a]pyrimidin-6-sulfonamide with an incorporated thiazolidinone moiety” (2009)

How the values were obtained:
Format in all cases: functional
[1] = system: HT-29; experiment: Growth inhibition of human HT-29 cells after 48 hrs by sulforhodamine B assay; conditions: HT-29, 48 h
Method in brief: (§1)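 NCI 60-cell-line panel. Cells are grown in RPMI1640 with 5% fetal calf serum and 2 mM L-glutamine, seeded at a density set by growth characteristics, and preincubated 24 h. Compound is tested at a minimum of five concentrations at 10-fold dilution, with 48 h continuous exposure. Viability is read by sulforhodamine B protein assay. GI50, TGI and LC50 come from dose-response curves.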

[2] = Growth inhibition of human […] cells after 48 hrs by sulforhodamine B assay; conditions: for CC50: read-out: LC50 (the source's name); method in brief: as §1
[3] = system: UACC-62; experiment: Growth inhibition of human UACC62 cells after 48 hrs by sulforhodamine B assay; conditions: UACC-62, 48 h; for CC50: read-out: LC50 (the source's name)
Method in brief: (§2)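 NCI 60-cell-line panel (nine cancer types), with cells grown in RPMI1640 plus 5% fetal calf serum and 2 mM L-glutamine. Cells are seeded at a density that depends on the line and preincubated 24 h. Compounds are then applied at a minimum of five 10-fold dilutions over a 5-log range with 48 h continuous exposure. Viability is read by SRB protein assay, and GI50 is derived from dose-response curves in units of 10^-5 M.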

[4] = system: MDA-MB-435; experiment: Growth inhibition of human MDA-MB-435 cells after 48 hrs by sulforhodamine B assay; conditions: MDA-MB-435, 48 h; method in brief: as §1
[5] = system: NCI-H23; experiment: Growth inhibition of human NCI-H23 cells after 48 hrs by sulforhodamine B assay; conditions: NCI-H23, 48 h; method in brief: as §1
[6] = system: CCRF-CEM; experiment: Growth inhibition of human CCRF-CEM cells after 48 hrs by sulforhodamine B assay; method in brief: as §1
[7] = system: M14; experiment: Growth inhibition of human M14 cells after 48 hrs by sulforhodamine B assay; conditions: M14, 48 h; method in brief: as §1
[8] = system: SF-268; experiment: Growth inhibition of human SF268 cells after 48 hrs by sulforhodamine B assay; conditions: SF-268, 48 h; for CC50: read-out: LC50 (the source's name); method in brief: as §1
[9] = system: SF-268; experiment: Antiproliferative activity against human SF268 cells assessed as cell growth at 100 uM after 48 hrs by alamar blue assay; conditions: SF-268, 48 h, read-out: Activity
Method in brief: (§3)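 NCI three-cell-line primary screen. Cells are seeded and preincubated in microtiter plates. Compound is added at a single 10^-4 M concentration and cultures are incubated 48 h. The end-point is read with alamar blue. Results are given as percent growth relative to untreated control cells.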

[10] = system: NCI/ADR-RES; experiment: Growth inhibition of human NCI/ADR-RES cells after 48 hrs by sulforhodamine B assay; method in brief: as §1
[11] = system: UACC-257; experiment: Growth inhibition of human UACC257 cells after 48 hrs by sulforhodamine B assay; conditions: UACC-257, 48 h; method in brief: as §2
[12] = system: K562; experiment: Growth inhibition of human K562 cells after 48 hrs by sulforhodamine B assay; conditions: K562, 48 h; method in brief: as §1
[13] = system: HOP-62; experiment: Growth inhibition of human HOP62 cells after 48 hrs by sulforhodamine B assay; conditions: HOP-62, 48 h; method in brief: as §1
[14] = system: COLO 205; experiment: Growth inhibition of human COLO205 cells after 48 hrs by sulforhodamine B assay; conditions: COLO 205, 48 h; method in brief: as §1
[15] = system: MCF7; experiment: Antiproliferative activity against human MCF7 cells assessed as cell growth at 100 uM after 48 hrs by alamar blue assay; conditions: MCF7, 48 h, read-out: Activity; method in brief: as §3
[16] = system: HCT-116; experiment: Growth inhibition of human HCT116 cells after 48 hrs by sulforhodamine B assay; conditions: HCT-116, 48 h; method in brief: as §1
[17] = system: OVCAR-5; experiment: Growth inhibition of human OVCAR5 cells after 48 hrs by sulforhodamine B assay; conditions: OVCAR-5, 48 h; method in brief: as §1
[18] = system: NCI-H460; experiment: Antiproliferative activity against human NCI-H460 cells assessed as cell growth at 100 uM after 48 hrs by alamar blue assay; conditions: NCI-H460, 48 h, read-out: Activity; method in brief: as §3
[19] = system: NCI-H226; experiment: Growth inhibition of human NCI-H226 cells after 48 hrs by sulforhodamine B assay; conditions: NCI-H226, 48 h; method in brief: as §1
[20] = system: SF-539; experiment: Growth inhibition of human SF539 cells after 48 hrs by sulforhodamine B assay; conditions: SF-539, 48 h; method in brief: as §1
[21] = system: SK-MEL-2; experiment: Growth inhibition of human SK-MEL-2 cells after 48 hrs by sulforhodamine B assay; conditions: SK-MEL-2, 48 h; method in brief: as §1
[22] = system: A498; experiment: Growth inhibition of human A498 cells after 48 hrs by sulforhodamine B assay; conditions: A498, 48 h; method in brief: as §1
[23] = system: IGROV-1; experiment: Growth inhibition of human IGROV1 cells after 48 hrs by sulforhodamine B assay; conditions: IGROV-1, 48 h; method in brief: as §1
[24] = system: KM12; experiment: Growth inhibition of human KM12 cells after 48 hrs by sulforhodamine B assay; conditions: KM12, 48 h; method in brief: as §1
[25] = system: SN12C; experiment: Growth inhibition of human SN12C cells after 48 hrs by sulforhodamine B assay; method in brief: as §1
[26] = system: CAKI-1; experiment: Growth inhibition of human Caki1 cells after 48 hrs by sulforhodamine B assay; conditions: CAKI-1, 48 h; method in brief: as §1
[27] = system: OVCAR-8; experiment: Growth inhibition of human OVCAR8 cells after 48 hrs by sulforhodamine B assay; conditions: OVCAR-8, 48 h; method in brief: as §1
[28] = system: SK-MEL-5; experiment: Growth inhibition of human SK-MEL-5 cells after 48 hrs by sulforhodamine B assay; conditions: SK-MEL-5, 48 h; for CC50: read-out: LC50 (the source's name); method in brief: as §1
[29] = system: MDA-MB-231; experiment: Growth inhibition of human MDA-MB-231 cells after 48 hrs by sulforhodamine B assay; conditions: MDA-MB-231, 48 h; method in brief: as §1
[30] = system: MCF7; experiment: Growth inhibition of human MCF7 cells after 48 hrs by sulforhodamine B assay; conditions: MCF7, 48 h; method in brief: as §1

COc1ccc(/C=N/c2nc3[nH]nc(C)n3c(=O)c2S(=O)(=O)NN2C(=O)C(CN3CCOCC3)SC2c2ccc(OC)cc2)cc1 (centres undefined)
GI50 [1]: 26.7 µM | GI50 [2]: 16.4 µM | TGI [2]: 44.3 µM | CC50 [2]: > 100 µM | GI50 [3]: 25.4 µM | TGI [3]: > 100 µM | CC50 [3]: > 100 µM | GI50 [4]: 35 µM | TGI [4]: > 100 µM | GI50 [5]: 87.8 µM | TGI [5]: > 100 µM | GI50 [6]: 25.8 µM | TGI [6]: 78.9 µM | GI50 [7]: 67.4 µM | LC50 (concentration killing 50% of cells) [7]: > 100 µM | TGI [7]: > 100 µM | GI50 [8]: > 100 µM | TGI [8]: > 100 µM | CC50 [8]: > 100 µM | growth at 100 µM [9]: 75% | GI50 [10]: 43.1 µM | TGI [10]: > 100 µM | GI50 [11]: 32.2 µM | LC50 [11]: > 100 µM | TGI [11]: > 100 µM | GI50 [12]: 13 µM | LC50 [12]: 80.5 µM | TGI [12]: 32.3 µM | GI50 [13]: 86.6 µM | LC50 [13]: > 100 µM | TGI [13]: > 100 µM | GI50 [14]: 66.2 µM | TGI [14]: > 100 µM | growth at 100 µM [15]: 64% | GI50 [16]: 29.7 µM | LC50 (concentration killing 50% of cells) [16]: > 100 µM | TGI [16]: 97.3 µM | GI50 [17]: > 100 µM | LC50 (concentration causing 50% net cell kill) [17]: > 100 µM | TGI [17]: > 100 µM | growth at 100 µM [18]: 16% | GI50 [19]: 53.6 µM | LC50 (concentration killing 50% of cells) [19]: > 100 µM | TGI [19]: > 100 µM | GI50 [20]: 75.1 µM | LC50 [20]: > 100 µM | TGI [20]: > 100 µM | GI50 [21]: 99.3 µM | LC50 (concentration killing 50% of cells) [21]: > 100 µM | TGI [21]: > 100 µM | GI50 [22]: 25.5 µM | LC50 (concentration giving 50% net cell kill) [22]: > 100 µM | TGI [22]: 69.2 µM | GI50 [23]: 26 µM | LC50 [23]: > 100 µM | TGI [23]: 97.4 µM | GI50 [24]: 36.1 µM | GI50 [25]: 55.1 µM | LC50 [25]: > 100 µM | TGI [25]: > 100 µM | GI50 [26]: 43.3 µM | LC50 (50% lethal concentration) [26]: > 100 µM | TGI [26]: > 100 µM | GI50 [27]: 31.4 µM | TGI [27]: > 100 µM | GI50 [28]: 19 µM | TGI [28]: > 100 µM | CC50 [28]: > 100 µM | GI50 [29]: 25.3 µM | LC50 (50% lethal concentration) [29]: > 100 µM | TGI [29]: > 100 µM | GI50 [30]: 77.3 µM | TGI [30]: > 100 µM

COc1ccc(/C=N/c2nc3[nH]nc(C)n3c(=O)c2S(=O)(=O)NN2C(=O)C(CN3CCN(C)CC3)SC2c2ccc(OC)cc2)cc1 (centres undefined)
GI50 [1]: 34.7 µM | GI50 [2]: 14.1 µM | TGI [2]: 39 µM | CC50 [2]: > 100 µM | GI50 [3]: 18.9 µM | TGI [3]: 38.4 µM | CC50 [3]: 77.8 µM | GI50 [4]: 24.1 µM | TGI [4]: 64.6 µM | GI50 [5]: 20.5 µM | TGI [5]: 48.1 µM | GI50 [6]: 17.2 µM | TGI [6]: 49.2 µM | GI50 [7]: 17 µM | LC50 (concentration killing 50% of cells) [7]: 78 µM | TGI [7]: 36.5 µM | GI50 [8]: 17.7 µM | TGI [8]: 42 µM | CC50 [8]: 99.6 µM | growth at 100 µM [9]: 18% | GI50 [10]: 14.1 µM | TGI [10]: 40.2 µM | GI50 [11]: 21.6 µM | LC50 [11]: 92.3 µM | TGI [11]: 44.7 µM | GI50 [12]: 13 µM | LC50 [12]: 63.3 µM | TGI [12]: 28.7 µM | GI50 [13]: 20.2 µM | LC50 [13]: 82.6 µM | TGI [13]: 40.9 µM | growth at 100 µM [15]: 9% | GI50 [16]: 5.89 µM | LC50 (concentration killing 50% of cells) [16]: 71.5 µM | TGI [16]: 47.2 µM | GI50 [17]: 24.3 µM | LC50 (concentration causing 50% net cell kill) [17]: 90.7 µM | TGI [17]: 47 µM | growth at 100 µM [18]: 0% | GI50 [19]: 12.4 µM | LC50 (concentration killing 50% of cells) [19]: 75.7 µM | TGI [19]: 30.6 µM | GI50 [20]: 6.5 µM | LC50 [20]: 61.2 µM | TGI [20]: 21.8 µM | GI50 [21]: 21.3 µM | LC50 (concentration killing 50% of cells) [21]: 99.4 µM | TGI [21]: 46.1 µM | GI50 [22]: 12.9 µM | LC50 (concentration giving 50% net cell kill) [22]: 60.9 µM | TGI [22]: 28.1 µM | GI50 [23]: 21 µM | LC50 [23]: 93.9 µM | TGI [23]: 44.4 µM | GI50 [24]: 24.8 µM | GI50 [25]: 18.6 µM | LC50 [25]: 68.9 µM | TGI [25]: 35.8 µM | GI50 [26]: 20.9 µM | LC50 (50% lethal concentration) [26]: 77.8 µM | TGI [26]: 40.3 µM | GI50 [27]: 7.82 µM | TGI [27]: 47.2 µM | GI50 [28]: 19.3 µM | TGI [28]: 39 µM | CC50 [28]: 78.5 µM | GI50 [29]: 12.2 µM | LC50 (50% lethal concentration) [29]: 88.6 µM | TGI [29]: 32.9 µM | GI50 [30]: 15.3 µM | TGI [30]: 47.8 µM
